Source: paper PMC8324497 (Cell Reports Medicine, 2021)

Columns and labels:
ERK1 = ERK1 (Homo sapiens, UniProt P27361); assay: ERK1/ERK2 HTRF enzymatic assay; format: biochemical
Procedure, shortened: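 Substrate-ATP mix added, then enzyme mix, and incubated 60 min at room temperature with shaking. Reaction mixture was then transferred into HTRF detection mix for 45 min at room temperature and read in HTRF mode. IC50 from a variable-slope sigmoidal fit.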

HT-29 = assay: Cell proliferation assay; format: cell-based; details: Homo sapiens, HT-29, 72 h
Procedure, shortened: (§1)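 Adherent solid-tumour cells were seeded at 5,000 cells/well and allowed to attach for 16–24 h at 37°C, 5% CO2. They were exposed to the test compound at 0.0005–10 μM (3-fold serial dilutions) for 72 h. Alamar Blue was added (1X final) for 1–3 h and fluorescence read at 540 nm excitation, 590 nm emission. IC50 came from a sigmoidal variable-slope fit.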

A375 = assay: Cell proliferation assay; format: cell-based; details: Homo sapiens, A-375, 72 h
Procedure, shortened: as §1

T24 = assay: Cell proliferation assay; format: cell-based; details: Homo sapiens, T-24, 72 h
NCI-H2122 = assay: Cell proliferation assay; format: cell-based; details: Homo sapiens, NCI-H2122, 72 h
HCT116 = assay: Cell proliferation assay; format: cell-based; details: Homo sapiens, HCT-116, 72 h
Calu-6 = assay: Cell proliferation assay; format: cell-based; details: Homo sapiens, Calu-6, 72 h
CFPAC-1 = assay: Cell proliferation assay; format: cell-based; details: Homo sapiens, CFPAC-1, 72 h
SK-MEL-2 = assay: Cell proliferation assay; format: cell-based; details: Homo sapiens, SK-MEL-2, 72 h
U-87 MG = assay: Cell proliferation assay; format: cell-based; details: Homo sapiens, 72 h
Procedure, shortened: as §1

MCF7 = assay: Cell proliferation assay; format: cell-based; details: Homo sapiens, MCF7, 72 h
Procedure, shortened: as §1

T-47D = assay: Cell proliferation assay; format: cell-based; details: Homo sapiens, T47D, 72 h
Procedure, shortened: as §1

NCI-H1975 = assay: Cell proliferation assay; format: cell-based; details: Homo sapiens, NCI-H1975, 72 h
Procedure, shortened: as §1

BT-474 = assay: Cell proliferation assay; format: cell-based; details: Homo sapiens, BT-474, 72 h
Procedure, shortened: as §1

786-O = assay: Cell proliferation assay; format: cell-based; details: Homo sapiens, 786-0, 72 h
Procedure, shortened: as §1

EB1 = assay: Cell viability MTS assay; format: cell-based; details: Homo sapiens, EB1, read-out: IC50 mean values
Procedure, shortened: (§2)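 Lymphoma suspension lines were grown in RPMI 1640 with 10–20% heat-inactivated FBS, 1% L-glutamine and penicillin-streptomycin at 37°C, 5% CO2. Cells were plated at 25,000/100 μL (96-well) or 250,000/mL (24-well) with DMSO 0.1% vehicle or rising compound concentrations for 24–72 h. MTS reagent was added at 1:5 and absorbance read at 490 nm. IC50 was taken from three independent experiments (mean ± SD).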

Daudi = assay: Cell viability MTS assay; format: cell-based; details: Homo sapiens, read-out: IC50 mean values
Procedure, shortened: as §2

L-428 = assay: Cell viability MTS assay; format: cell-based; details: Homo sapiens, L-428, read-out: IC50 mean values
Procedure, shortened: as §2

SUP-M2 = assay: Cell viability MTS assay; format: cell-based; details: Homo sapiens, SUP-M2, read-out: IC50 mean values
Procedure, shortened: as §2

REC-1 = assay: Cell viability MTS assay; format: cell-based; details: Homo sapiens, Rec1, read-out: IC50 mean values
Procedure, shortened: as §2

JVM-2 = assay: Cell viability MTS assay; format: cell-based; details: Homo sapiens, JVM-2, read-out: IC50 mean values
Procedure, shortened: as §2

OCI-Ly3 = assay: Cell viability MTS assay; format: cell-based; details: Homo sapiens, OCI-Ly3, read-out: IC50 mean values
Procedure, shortened: as §2

BJAB = assay: Cell viability MTS assay; format: cell-based; details: Homo sapiens, read-out: IC50 mean values
Procedure, shortened: as §2

KARPAS-299 = assay: Cell viability MTS assay; format: cell-based; details: Homo sapiens, KARPAS-299, read-out: IC50 mean values
Procedure, shortened: as §2

TMD8 = assay: Cell viability MTS assay; format: cell-based; details: Homo sapiens, TMD8, read-out: IC50 mean values
Procedure, shortened: as §2

SU-DHL-1 = assay: Cell viability MTS assay; format: cell-based; details: Homo sapiens, SU-DHL-1, read-out: IC50 mean values
Procedure, shortened: as §2

DB = assay: Cell viability MTS assay; format: cell-based; details: Homo sapiens, read-out: IC50 mean values
Procedure, shortened: as §2

Ramos = assay: Cell viability MTS assay; format: cell-based; details: Homo sapiens, read-out: IC50 mean values
Procedure, shortened: as §2

OCI-Ly10 = assay: Cell viability MTS assay; format: cell-based; details: Homo sapiens, OCI-Ly10, read-out: IC50 mean values
Procedure, shortened: as §2

SU-DHL-6 = assay: Cell viability MTS assay; format: cell-based; details: Homo sapiens, SU-DHL-6, read-out: IC50 mean values
Procedure, shortened: as §2

OCI-Ly19 = assay: Cell viability MTS assay; format: cell-based; details: Homo sapiens, OCI-LY19, read-out: IC50 mean values
Procedure, shortened: as §2

MINO = assay: Cell viability MTS assay; format: cell-based; details: Homo sapiens, read-out: IC50 mean values
Procedure, shortened: as §2

NU-DHL-1 = assay: Cell viability MTS assay; format: cell-based; details: Homo sapiens, NU-DHL-1, read-out: IC50 mean values
Procedure, shortened: as §2

MINO xenograft = assay: Mantle cell lymphoma xenograft model; format: in vivo, mouse
ERK1/2 kinases = assay: Primary kinome screening, panel of 335 kinases; format: biochemical; details: 1.0 μM
Procedure, shortened: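 Radiometric profiling against 335 purified serine/threonine, tyrosine and lipid kinases at a single fixed test-compound concentration of 1 uM. Residual activity (%) = 100 × (cpm of compound − low control)/(high control − low control).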

[1] = system: advanced solid tumors harboring BRAF and KRAS, HRAS, and NRAS mutations; details: phase I, early results, cited from earlier work

Sequence of ERK1 (P27361 whole entry): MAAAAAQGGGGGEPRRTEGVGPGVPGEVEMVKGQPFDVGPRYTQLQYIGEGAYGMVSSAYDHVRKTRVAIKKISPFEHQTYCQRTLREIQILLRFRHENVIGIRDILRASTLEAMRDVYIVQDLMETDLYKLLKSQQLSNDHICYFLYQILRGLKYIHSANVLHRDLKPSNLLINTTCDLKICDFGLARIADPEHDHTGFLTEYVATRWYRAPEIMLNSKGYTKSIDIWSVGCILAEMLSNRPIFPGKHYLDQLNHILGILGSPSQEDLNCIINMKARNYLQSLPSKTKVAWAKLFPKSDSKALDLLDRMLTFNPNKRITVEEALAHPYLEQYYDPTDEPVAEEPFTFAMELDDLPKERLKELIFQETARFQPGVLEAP

**Q.** Which IC50 (ERK1) does the source give for `Cc1cnc(NC2CCOCC2)nc1-n1cnc(C(=O)NC(CN)c2cc(F)cc(Cl)c2)c1` (centres unmarked) [ASN007, N-(2-amino-1-(3-chloro-5-fluorophenyl)ethyl)-1-(5-methyl-2-((tetrahydro-2H-pyran-4-yl)amino)pyrimidin-4-yl)-1H-imidazole-4-carboxamide] here?
**A.** Its IC50 is 0.002 µM.

**Q.** And the IC50 (HT-29)?
**A.** The IC50 was 0.02 µM.

**Q.** And the IC50 (A375)?
**A.** Its IC50 is 0.007 µM.

**Q.** And the IC50 (T24)?
**A.** Its IC50 is 0.653 µM.

**Q.** What about the IC50 (NCI-H2122) of the same compound?
**A.** Its IC50 is 0.015 µM.

**Q.** What about the IC50 (HCT116) of the same compound?
**A.** Its IC50 is 0.026 µM.

**Q.** What about the IC50 (Calu-6) of the same compound?
**A.** The IC50 was 0.007 µM.

**Q.** What about the IC50 (CFPAC-1) of the same compound?
**A.** Its IC50 is 0.576 µM.

**Q.** What about the IC50 (SK-MEL-2) of the same compound?
**A.** The IC50 was 0.003 µM.

**Q.** What about the IC50 (U-87 MG) of the same compound?
**A.** The IC50 was over 10 µM.

**Q.** And the IC50 (MCF7)?
**A.** The IC50 was over 10 µM.

**Q.** And the IC50 (T-47D)?
**A.** The IC50 was over 10 µM.

**Q.** And the IC50 (NCI-H1975)?
**A.** The IC50 was over 10 µM.

**Q.** What about the IC50 (BT-474) of the same compound?
**A.** The IC50 was over 10 µM.

**Q.** And the IC50 (786-O)?
**A.** The IC50 was over 10 µM.

**Q.** And the IC50 (EB1)?
**A.** Its IC50 is over 10 µM.

**Q.** And the IC50 (Daudi)?
**A.** The IC50 was over 10 µM.

**Q.** What about the IC50 (L-428) of the same compound?
**A.** The IC50 was over 10 µM.

**Q.** What about the IC50 (SUP-M2) of the same compound?
**A.** The IC50 was over 10 µM.

**Q.** What about the IC50 (REC-1) of the same compound?
**A.** Its IC50 is 7.6 µM.

**Q.** And the IC50 (JVM-2)?
**A.** The IC50 was 5.7 µM.

**Q.** And the IC50 (OCI-Ly3)?
**A.** The IC50 was 5.5 µM.

**Q.** And the IC50 (BJAB)?
**A.** Its IC50 is 4.3 µM.

**Q.** And the IC50 (KARPAS-299)?
**A.** Its IC50 is 4.1 µM.

**Q.** And the IC50 (TMD8)?
**A.** The IC50 was 3 µM.

**Q.** And the IC50 (SU-DHL-1)?
**A.** Its IC50 is 2.3 µM.

**Q.** What about the IC50 (DB) of the same compound?
**A.** Its IC50 is 1.7 µM.

**Q.** And the IC50 (Ramos)?
**A.** The IC50 was 1.8 µM.

**Q.** What about the IC50 (OCI-Ly10) of the same compound?
**A.** The IC50 was 1.5 µM.

**Q.** What about the IC50 (SU-DHL-6) of the same compound?
**A.** The IC50 was 1.2 µM.

**Q.** And the IC50 (OCI-Ly19)?
**A.** Its IC50 is 0.4 µM.

**Q.** And the IC50 (MINO)?
**A.** The IC50 was 0.2 µM.

**Q.** What about the IC50 (NU-DHL-1) of the same compound?
**A.** Its IC50 is 0.1 µM.

**Q.** And the “phosphorylation of ERK1/2 target proteins RSK and MSK in tumor extracts” value (MINO xenograft; MINO xenograft, end of treatment, 75 mg/kg, QD, or 40 mg/kg, BID)?
**A.** Its value is “decreased the phosphorylation”.

**Q.** And the tumor growth inhibition (MINO xenograft; MINO, NRAS G13D, two different doses)?
**A.** The tumor growth inhibition was “strong tumor growth inhibition”.

**Q.** What about the kinase selectivity (ERK1/2 kinases) of the same compound?
**A.** The kinase selectivity was “selective inhibition of ERK1/2 kinases”.

**Q.** And the “duration of clinical activity” value ([1]; lasting up)?
**A.** Its value is over 12 months.

**Q.** And the tolerability [1]?
**A.** Its tolerability is “well tolerated”.
